Active and inactive are the calls of the source. No cut-off for these calls is given here.
Tests used:
Histamine H2 receptor [1] = molecular target: Histamine H2 receptor (Cavia porcellus, UniProt P47747); experiment: Agonist activity at guinea pig H2R-Gsalphas expressed in Sf9 cells at 0.1 nM to 10 uM by steady state GTPase activity assay; format: functional
Method in brief: (§1)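 Steady-state GTPase assay with Sf9 membranes (5–20 µg protein) expressing hH2R- or gpH2R-Gsαs, in 50 mM Tris-HCl pH 7.4. Mix: 1.0 mM MgCl2, 100 µM EDTA, 100 nM GTP, 100 µM AppNHp, 5 mM creatine phosphate, creatine kinase, 0.2% BSA, ligand 0.1 nM–10 µM. After 2 min at 25 °C, [γ-32P]GTP or [γ-33P]GTP was added and reacted 20 min at 25 °C. Charcoal stop; released Pi counted. Two to six experiments, duplicate.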

Histamine H2 receptor [2] = molecular target: T1, Histamine H2 receptor (Homo sapiens, UniProt P25021); experiment: Intrinsic agonist activity at human H2R-Gsalphas expressed in Sf9 cells by steady state GTPase activity assay relative to histamine; format: functional
T1 sequence (P25021 whole entry): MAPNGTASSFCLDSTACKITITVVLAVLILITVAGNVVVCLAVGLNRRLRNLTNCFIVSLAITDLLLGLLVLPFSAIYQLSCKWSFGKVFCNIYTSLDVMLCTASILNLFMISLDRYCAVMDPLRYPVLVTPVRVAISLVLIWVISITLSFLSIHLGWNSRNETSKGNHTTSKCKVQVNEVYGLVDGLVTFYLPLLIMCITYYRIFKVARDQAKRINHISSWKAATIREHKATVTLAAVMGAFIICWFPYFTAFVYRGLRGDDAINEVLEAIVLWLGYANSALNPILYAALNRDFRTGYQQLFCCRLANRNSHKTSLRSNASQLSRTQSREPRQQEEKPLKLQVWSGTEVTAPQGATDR
Method in brief: as §1, with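 “counted. Emax referenced to histamine (1.0).” for “counted.”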

[3] = Agonist activity at guinea pig H2R hE2 loop Gsalphas mutant containing human H2 receptor E2 loop expressed in Sf9 cells by steady state GTPase activity assay; format: functional; conditions: Cavia porcellus
Method in brief: (§2)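 Mutant H2R-Gsαs fusion proteins in Sf9 membranes were tested by steady-state GTPase hydrolysis: 1.0 mM MgCl2, 100 nM GTP, AppNHp/creatine phosphate regeneration, pH 7.4 Tris, 20 min at 25 °C with [γ-32P/33P]GTP, charcoal separation of Pi.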

[4] = molecular target: Histamine H2 receptor (Cavia porcellus) (UniProt P47747); experiment: Intrinsic agonist activity at guinea pig H2R-Gsalphas expressed in Sf9 cells by steady state GTPase activity assay relative to histamine; format: functional
Histamine H2 receptor (Cavia porcellus), sequence (P47747 whole entry): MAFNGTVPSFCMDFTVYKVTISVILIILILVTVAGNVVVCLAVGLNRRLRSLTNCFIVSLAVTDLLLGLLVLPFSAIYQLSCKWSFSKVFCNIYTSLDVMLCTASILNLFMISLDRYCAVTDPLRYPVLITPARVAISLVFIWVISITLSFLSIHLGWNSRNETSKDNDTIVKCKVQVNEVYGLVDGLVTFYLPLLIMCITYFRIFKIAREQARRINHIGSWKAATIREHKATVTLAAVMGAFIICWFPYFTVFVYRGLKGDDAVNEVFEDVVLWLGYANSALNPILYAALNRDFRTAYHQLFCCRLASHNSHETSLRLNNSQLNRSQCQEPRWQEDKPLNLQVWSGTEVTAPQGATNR
Method in brief: as §1, with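 “counted. Emax referenced to histamine (1.0).” for “counted.”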

[5] = Agonist activity at human H2R-C17Y-A271D Gsalphas mutant containing human H2 receptor E2 loop expressed in Sf9 cells by steady state GTPase activity assay; format: functional; method in brief: as §2
[6] = molecular target: Histamine H2 receptor (Cavia porcellus) (UniProt P47747); experiment: Intrinsic agonist activity at H2R in spontaneously beating guinea pig right atrium assessed as increase in heart rate relative to histamine; format: functional, tissue-based; conditions: Cardiac atrium
Method in brief: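 Isolated spontaneously beating guinea pig right atrium. Ligand stocks (10 mM) and dilutions were made in fresh bath fluid. Tissue was washed for 30 min and equilibrated for 15 min. […] Emax is relative to maximal histamine heart-rate increase. Three to five experiments.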

[7] = molecular target: Histamine H2 receptor (Cavia porcellus) (UniProt P47747); experiment: Agonist activity at H2R in spontaneously beating guinea pig right atrium assessed as increase in heart rate in presence of 100 uM H2R antagonist cimetidine; format: functional, tissue-based; conditions: Cardiac atrium
Histamine H4 receptor [8] = molecular target: T2, Histamine H4 receptor (Homo sapiens, UniProt Q9H3N8); experiment: Agonist activity at human H4R-RGS19 Galphai2 Gbeta1gamma2 expressed in Sf9 cells at 0.1 nM to 1 mM by steady state GTPase activity assay; format: functional
T2 sequence (Q9H3N8 whole entry): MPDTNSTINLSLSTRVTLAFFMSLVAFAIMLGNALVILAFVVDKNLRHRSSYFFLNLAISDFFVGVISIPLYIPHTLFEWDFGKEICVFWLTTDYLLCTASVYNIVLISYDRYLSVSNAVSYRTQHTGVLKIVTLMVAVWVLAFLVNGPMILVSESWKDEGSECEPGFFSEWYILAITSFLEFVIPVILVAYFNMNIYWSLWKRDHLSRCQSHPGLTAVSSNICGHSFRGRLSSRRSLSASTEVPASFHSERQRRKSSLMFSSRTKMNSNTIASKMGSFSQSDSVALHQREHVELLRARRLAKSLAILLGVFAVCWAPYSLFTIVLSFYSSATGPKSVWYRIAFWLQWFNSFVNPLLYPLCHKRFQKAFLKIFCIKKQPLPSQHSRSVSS
Method in brief: (§3)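 Sf9 membranes coexpressing hH4R-RGS19 with Gαi2 and Gβ1γ2 were assayed for GTP hydrolysis with 5.0 mM MgCl2 and 100 mM NaCl (final), 100 nM GTP, 50 mM Tris-HCl pH 7.4. Ligands spanned 0.1 nM–1 mM. Preincubation was 2 min, then 20 min at 25 °C with [γ-32P]GTP or [γ-33P]GTP. Charcoal quench; Pi counted. Sigmoidal nonlinear regression; efficacy relative to histamine.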

Histamine H3 receptor = Histamine H3 receptor (Homo sapiens, UniProt Q9Y5N1); experiment: Agonist activity at human H3R-Galphai2-Gbeta1gamma2-RGS4 expressed in Sf9 cells 0.1 nM to 1 mM by steady state GTPase activity assay; format: functional
Histamine H3 receptor, sequence (Q9Y5N1 whole entry): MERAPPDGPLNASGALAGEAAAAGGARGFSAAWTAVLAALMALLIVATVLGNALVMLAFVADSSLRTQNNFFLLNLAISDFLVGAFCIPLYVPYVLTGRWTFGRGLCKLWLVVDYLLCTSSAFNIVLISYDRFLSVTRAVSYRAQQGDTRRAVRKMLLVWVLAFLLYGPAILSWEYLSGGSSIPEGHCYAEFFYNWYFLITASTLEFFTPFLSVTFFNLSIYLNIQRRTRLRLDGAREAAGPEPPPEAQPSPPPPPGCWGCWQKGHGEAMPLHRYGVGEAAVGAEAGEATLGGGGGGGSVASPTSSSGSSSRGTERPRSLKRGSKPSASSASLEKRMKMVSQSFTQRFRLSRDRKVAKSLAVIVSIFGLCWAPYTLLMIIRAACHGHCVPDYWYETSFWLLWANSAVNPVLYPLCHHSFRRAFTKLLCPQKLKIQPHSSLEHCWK

Histamine H2 receptor [9] = molecular target: T1, Histamine H2 receptor; experiment: Agonist activity at human H2R-Gsalphas expressed in Sf9 cells at 0.1 nM to 10 uM by steady state GTPase activity assay
Histamine H4 receptor [10] = molecular target: T2, Histamine H4 receptor; experiment: Agonist activity at human H4R-RGS19 Galphai2 Gbeta1gamma2 expressed in Sf9 cells by steady state GTPase activity assay relative to histamine; format: functional; method in brief: as §3
Histamine H2 receptor [11] = molecular target: T1, Histamine H2 receptor; experiment: Potency index, ratio of pEC50 for compound to pEC50 for histamine at human H2R-Gsalphas expressed in Sf9 cells at 0.1 nM to 10 uM by steady state GTPase activity assay
Method in brief: (§4)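 Sf9 membranes expressing human or guinea pig H2R-Gsαs fusion protein, 1.0 mM MgCl2, ATP, 100 nM GTP, AppNHp, creatine phosphate/kinase, BSA, Tris pH 7.4. Agonists 0.1 nM–10 μM, [γ-32P/33P]GTP hydrolysis 20 min at 25 °C, Pi counted. Curves fit by sigmoidal nonlinear regression. Potency given relative to histamine (set to 1.0). Two to six independent experiments in duplicate.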

[12] = molecular target: Histamine H1 receptor (Homo sapiens) (UniProt P35367); experiment: Antagonist activity at human H1R-RGS4 expressed in Sf9 cells by steady state GTPase activity assay; format: functional
Histamine H1 receptor (Homo sapiens), sequence (P35367 whole entry): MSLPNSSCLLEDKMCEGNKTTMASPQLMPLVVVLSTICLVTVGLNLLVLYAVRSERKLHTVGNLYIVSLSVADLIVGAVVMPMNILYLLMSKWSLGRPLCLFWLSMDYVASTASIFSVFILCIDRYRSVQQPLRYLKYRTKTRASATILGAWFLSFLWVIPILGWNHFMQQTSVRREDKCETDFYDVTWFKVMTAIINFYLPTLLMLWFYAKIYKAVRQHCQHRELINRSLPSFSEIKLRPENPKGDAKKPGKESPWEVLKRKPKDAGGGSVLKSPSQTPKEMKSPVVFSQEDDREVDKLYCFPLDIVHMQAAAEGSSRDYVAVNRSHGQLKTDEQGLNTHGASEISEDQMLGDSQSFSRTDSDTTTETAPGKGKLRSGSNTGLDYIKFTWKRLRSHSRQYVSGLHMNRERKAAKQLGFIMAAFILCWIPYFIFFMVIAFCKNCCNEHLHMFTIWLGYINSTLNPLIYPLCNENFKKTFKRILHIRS
Method in brief: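 Sf9 membranes (5–20 μg protein) co-expressing human H1R with RGS4. Reaction with 1.0 mM MgCl2, 100 μM ATP, 100 nM GTP, AppNHp, creatine phosphate/kinase, 0.2% BSA, 50 mM Tris-HCl pH 7.4. Histamine 100 nM with test ligand 10 nM–1 mM. [γ-32P/33P]GTP added, 20 min at 25 °C. Charcoal stop, released Pi counted. pKB from sigmoidal nonlinear fits.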

[13] = Selectivity index, ratio of EC50 for human H2R-Gsalphas to EC50 for guinea pig H2R-Gsalphas by steady state GTPase activity assay
[14] = molecular target: Histamine H2 receptor (Cavia porcellus) (UniProt P47747); experiment: Potency index, ratio of pEC50 for compound to pEC50 for histamine at guinea pig H2R-Gsalphas expressed in Sf9 cells at 0.1 nM to 10 uM by steady state GTPase activity assay; method in brief: as §4

Histamine H2 receptor (Cavia porcellus, UniProt P47747), sequence (P47747 whole entry): as the sequence (P47747 whole entry) above

| Compound | Intrinsic activity (Histamine H2 receptor [2]) | Activity [3] | Intrinsic activity [4] | Activity [5] | Intrinsic activity [6] | other results |
| --- | --- | --- | --- | --- | --- | --- |
| Cc1nc(N)sc1CCCNC(=N)NC(=O)CCCCCCCCC(=O)NC(=N)NCCCc1sc(N)nc1C | – | – | – | – | – | EC50 (Histamine H2 receptor [1]; read-out: EC50): 0.39 nM |
| Cc1nc(N)sc1CCCN/C(N)=N/C(=O)CCCCCCC(=O)/N=C(\N)NCCCc1sc(N)nc1C | 0.62 | Active | 0.81 | Active | 0.64 | – |
| Cc1nc(N)sc1CCCN/C(N)=N/C(=O)CCCCC(=O)/N=C(\N)NCCCc1sc(N)nc1C | 0.68 | – | 0.9 | – | 0.88 | %max [7]: 46% |
| N/C(=N\C(=O)CCCCCCCCCCCCCCCCCCCCC(=O)/N=C(\N)NCCCc1cnc(N)s1)NCCCc1cnc(N)s1 | – | – | 0.36 | – | – | – |
| N=C(NCCCc1cnc[nH]1)NC(=O)CCCCCCCCCCCCCCCCCCCCC(=O)NC(N)=NCCCc1cnc[nH]1 | – | – | – | – | – | EC50 (Histamine H4 receptor [8]): > 1000 nM; EC50 (Histamine H3 receptor): 447 nM |
| Cc1nc(N)sc1CCCN/C(N)=N/C(=O)CCCCCCCC(=O)/N=C(\N)NCCCc1sc(N)nc1C | 0.48 | – | 0.9 | – | 0.71 | – |
| Cc1nc(N)sc1CCCN/C(N)=N/C(=O)CCCCCCCCC(=O)/N=C(\N)NCCCc1sc(N)nc1C | 0.53 | Active | 0.79 | Active | 0.62 | – |
| Cc1nc(N)sc1CCCN/C(N)=N/C(=O)CCCCCCCCCCCCCCC(=O)/N=C(\N)NCCCc1sc(N)nc1C | 0.12 | Active | 0.51 | Active | 0.53 | – |
| Cc1nc(N)sc1CCCN/C(N)=N/C(=O)CCCCCCCCCCCCCCCCCCCCC(=O)/N=C(\N)NCCCc1sc(N)nc1C | – | – | 0.58 | – | 0.62 | – |
| NC(=NCCCc1nnc[nH]1)NC(=O)CCCCCCCCC(=O)NC(N)=NCCCc1nnc[nH]1 | – | – | – | – | – | EC50 (Histamine H2 receptor [9]): 151 nM |
| N/C(=N\C(=O)CCCCC(=O)/N=C(\N)NCCCc1c[nH]cn1)NCCCc1c[nH]cn1 | 0.68 | – | 1 | – | – | Intrinsic activity (Histamine H4 receptor [10]): 0.42; EC50 (Histamine H4 receptor [8]): 79.4 nM; EC50 (Histamine H3 receptor): > 10000 nM |
| N/C(=N\C(=O)CCCCCCCCC(=O)/N=C(\N)NCCCc1ncn[nH]1)NCCCc1ncn[nH]1 | 0.49 | – | 0.95 | – | – | – |
| N/C(=N\C(=O)CCCCCCC(=O)/N=C(\N)NCCCc1cnc(N)s1)NCCCc1cnc(N)s1 | 0.79 | Active | 1 | Active | – | – |
| Cc1nc(N)sc1CCCN/C(N)=N/C(=O)CCCCCCCCCCC(=O)/N=C(\N)NCCCc1sc(N)nc1C | 0.46 | – | 0.66 | – | 0.46 | – |
| N/C(=N\C(=O)CCCCCCCCC(=O)/N=C(\N)NCCCc1cnc(N)s1)NCCCc1cnc(N)s1 | 0.75 | Active | 0.94 | Active | – | – |
| N/C(=N\C(=O)CCCCCCCCCCCCCCC(=O)/N=C(\N)NCCCc1cnc(N)s1)NCCCc1cnc(N)s1 | 0.14 | – | 0.59 | – | – | – |
| Cc1nc(N)sc1CCCN/C(N)=N/C(=O)CCCCCCCCC(=O)/N=C(\N)NCCCc1cnc(N)s1 | 0.75 | Active | 0.89 | Active | – | – |
| Cc1nc(N)sc1CCCN/C(N)=N/C(=O)CCCCCCCCC(=O)/N=C(\N)NCCCc1c[nH]cn1 | 0.76 | Active | 1.01 | Active | – | Intrinsic activity (Histamine H4 receptor [10]): 0.52; EC50 (Histamine H4 receptor [8]): 8.51 nM; EC50 (Histamine H3 receptor): 2.88 nM |
| Cc1nc(N)sc1CCN [AMTHAMINE] | 0.91 | – | 1.04 | – | 0.95 | – |
| N/C(=N\C(=O)CCCCCCCCC(=O)/N=C(\N)NCCCc1c[nH]cn1)NCCCc1c[nH]cn1 | 0.81 | Active | 0.98 | Active | 0.91 | Intrinsic activity (Histamine H4 receptor [10]): 0.44; EC50 (Histamine H4 receptor [8]): 8.51 nM; EC50 (Histamine H3 receptor): 1.78 nM |
| Cc1nc(N)sc1CCCN/C(N)=N/C(=O)CCc1ccccc1 | 0.79 | – | 0.76 | – | – | – |
| N/C(=N\C(=O)CCCCCCCCCCCCCCC(=O)/N=C(\N)NCCCc1c[nH]cn1)NCCCc1c[nH]cn1 | 0.29 | – | 0.85 | – | – | EC50 (Histamine H4 receptor [8]): 339 nM; EC50 (Histamine H3 receptor): > 1000 nM |
| N/C(=N\C(=O)CCCCCCC(=O)/N=C(\N)NCCCc1c[nH]cn1)NCCCc1c[nH]cn1 | 0.77 | – | 1.18 | – | – | Ratio (Histamine H2 receptor [11]): 22.4; pKb [12]: 6.7; Intrinsic activity (Histamine H4 receptor [10]): 0.51; EC50 (Histamine H2 receptor [1]; read-out: pEC50 (converted)): 3.24 nM; EC50 (Histamine H2 receptor [9]): 56.2 nM; Ratio EC50 [13]: 17.4; EC50 (Histamine H4 receptor [8]): 41.7 nM; EC50 (Histamine H3 receptor): 4.17 nM; Ratio [14]: 372 |
| N/C(=N\C(=O)CCCCCCCCCCCCCCCCCCCCC(=O)/N=C(\N)NCCCc1c[nH]cn1)NCCCc1c[nH]cn1 | – | – | 0.19 | – | – | – |
